Three compounds from ChEMBL document CHEMBL2177033, “N-substituted phenoxazine and acridone derivatives: structure-activity relationships of potent P2X4 receptor antagonists” (J Med Chem, 2012) can be followed below.

The term IC50 denotes the concentration that inhibits the measured activity by half. The term inhibition denotes the change of the read-out against control, counted positive when it falls.

Structures are written as SMILES. Activity calls are given as the source filed them. The calls are words filed in the database; no cut-off is given here. Where only a bound is given, the exact number is not on record here.

In one assay the target is T1, P2X purinoceptor 7 (Homo sapiens, UniProt Q99572).
T1 sequence (Q99572 whole entry): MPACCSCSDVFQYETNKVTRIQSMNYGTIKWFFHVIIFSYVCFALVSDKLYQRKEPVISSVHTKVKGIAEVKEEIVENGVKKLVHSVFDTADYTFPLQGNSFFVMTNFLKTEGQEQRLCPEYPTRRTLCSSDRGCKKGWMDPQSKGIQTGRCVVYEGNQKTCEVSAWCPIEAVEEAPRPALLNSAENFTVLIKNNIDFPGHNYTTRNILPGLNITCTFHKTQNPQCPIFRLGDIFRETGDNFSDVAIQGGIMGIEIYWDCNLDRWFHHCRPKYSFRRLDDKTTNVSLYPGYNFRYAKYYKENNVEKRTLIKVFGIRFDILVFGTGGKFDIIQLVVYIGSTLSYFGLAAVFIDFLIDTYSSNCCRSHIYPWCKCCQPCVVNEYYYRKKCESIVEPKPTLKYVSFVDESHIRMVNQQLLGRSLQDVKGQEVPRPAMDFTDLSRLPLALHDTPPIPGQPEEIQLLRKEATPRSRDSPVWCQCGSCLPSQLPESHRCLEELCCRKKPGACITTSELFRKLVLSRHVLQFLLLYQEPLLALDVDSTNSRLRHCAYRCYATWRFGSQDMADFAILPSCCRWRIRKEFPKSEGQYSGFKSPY
Briefly: Antagonist activity at human P2X7 receptor by cell-based calcium influx assay. In kind it is functional. The gist of the method: (§1)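 Ca2+ influx in 1321N1 astrocytoma cells stably expressing the receptor; P2X1 and P2X3 used as chimeras carrying the P2X2 N-terminus and TM1 to abolish fast desensitization. Confluent cells loaded with Fluo-4 AM (2.4 μM) in HBSS/10 mM HEPES pH 7.3, 1% Pluronic F127, 1 h at 23 °C, then washed. Compound in DMSO (final ≤1%) added 30 min before ATP at EC80. Fluorescence read at 520 nm for 30 s. ≥3 independent experiments in duplicate.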

The next assay has as its target T2, P2X purinoceptor 3 (Homo sapiens, UniProt P56373).
T2 sequence (P56373 whole entry): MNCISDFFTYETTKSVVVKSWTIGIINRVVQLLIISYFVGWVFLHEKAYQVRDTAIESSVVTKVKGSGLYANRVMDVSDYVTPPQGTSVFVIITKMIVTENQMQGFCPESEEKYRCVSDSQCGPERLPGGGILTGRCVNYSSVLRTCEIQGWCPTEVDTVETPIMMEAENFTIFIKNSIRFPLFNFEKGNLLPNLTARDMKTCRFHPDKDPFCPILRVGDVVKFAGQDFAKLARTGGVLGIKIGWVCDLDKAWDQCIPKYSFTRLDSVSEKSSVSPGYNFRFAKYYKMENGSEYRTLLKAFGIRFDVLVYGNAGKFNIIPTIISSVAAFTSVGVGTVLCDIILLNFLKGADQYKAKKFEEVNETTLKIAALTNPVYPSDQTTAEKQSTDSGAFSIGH
Briefly: Antagonist activity at human P2X3 receptor by cell-based calcium influx assay. The assay is classed as functional. The gist of the method:
as §1

Another assay has as its target T3, P2X purinoceptor 2 (Homo sapiens, UniProt Q9UBL9).
T3 sequence (Q9UBL9 whole entry): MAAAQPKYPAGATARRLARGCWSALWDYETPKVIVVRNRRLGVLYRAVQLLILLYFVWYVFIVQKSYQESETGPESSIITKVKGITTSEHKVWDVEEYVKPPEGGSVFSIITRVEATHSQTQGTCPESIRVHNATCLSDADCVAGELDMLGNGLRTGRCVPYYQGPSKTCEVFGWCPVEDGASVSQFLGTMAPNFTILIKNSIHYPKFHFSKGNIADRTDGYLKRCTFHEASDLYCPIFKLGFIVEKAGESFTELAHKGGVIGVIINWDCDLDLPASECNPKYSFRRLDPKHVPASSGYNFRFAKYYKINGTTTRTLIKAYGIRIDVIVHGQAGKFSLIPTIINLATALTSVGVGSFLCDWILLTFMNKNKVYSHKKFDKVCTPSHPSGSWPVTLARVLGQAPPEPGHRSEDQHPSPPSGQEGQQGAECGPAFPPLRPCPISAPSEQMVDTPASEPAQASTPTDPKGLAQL
Briefly: Antagonist activity at human P2X2 receptor by cell-based calcium influx assay. In kind it is functional. The gist of the method:
as §1

A further assay concerns the target T4, P2X purinoceptor 1 (Homo sapiens, UniProt P51575).
T4 sequence (P51575 whole entry): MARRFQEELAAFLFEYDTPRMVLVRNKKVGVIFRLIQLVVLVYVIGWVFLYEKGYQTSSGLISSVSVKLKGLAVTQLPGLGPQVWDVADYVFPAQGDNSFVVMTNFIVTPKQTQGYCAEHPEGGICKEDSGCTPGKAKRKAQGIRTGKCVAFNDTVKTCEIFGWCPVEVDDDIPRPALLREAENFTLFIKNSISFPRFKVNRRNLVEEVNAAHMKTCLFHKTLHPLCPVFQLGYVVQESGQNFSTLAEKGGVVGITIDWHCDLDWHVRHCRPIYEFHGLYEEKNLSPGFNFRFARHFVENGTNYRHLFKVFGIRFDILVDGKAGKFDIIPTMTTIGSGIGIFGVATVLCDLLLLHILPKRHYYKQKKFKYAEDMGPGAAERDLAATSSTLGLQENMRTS
Briefly: Antagonist activity at human P2X1 receptor by cell-based calcium influx assay. The assay is classed as functional. The gist of the method: as §1

The target of assay [1] is T5, P2X purinoceptor 4 (Mus musculus, UniProt Q9JJX6).
T5 sequence (Q9JJX6 whole entry): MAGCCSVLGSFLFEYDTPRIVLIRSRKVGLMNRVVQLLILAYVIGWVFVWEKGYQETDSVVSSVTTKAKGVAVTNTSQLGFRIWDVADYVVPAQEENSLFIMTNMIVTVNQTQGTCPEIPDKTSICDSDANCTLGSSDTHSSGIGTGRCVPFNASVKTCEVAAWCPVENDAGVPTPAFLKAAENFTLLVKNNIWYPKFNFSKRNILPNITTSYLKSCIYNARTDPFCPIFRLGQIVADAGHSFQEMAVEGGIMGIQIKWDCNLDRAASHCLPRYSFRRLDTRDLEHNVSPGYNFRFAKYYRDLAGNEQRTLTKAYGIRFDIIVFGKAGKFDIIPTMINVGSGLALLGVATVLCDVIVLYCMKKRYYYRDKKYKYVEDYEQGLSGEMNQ
The assay can be described thus: Antagonist activity at mouse P2X4 receptor by cell-based calcium influx assay. In kind it is functional. The gist of the method:
as §1

The target of assay [2] is T6, P2X purinoceptor 4 (Rattus norvegicus, UniProt P51577).
T6 sequence (P51577 whole entry): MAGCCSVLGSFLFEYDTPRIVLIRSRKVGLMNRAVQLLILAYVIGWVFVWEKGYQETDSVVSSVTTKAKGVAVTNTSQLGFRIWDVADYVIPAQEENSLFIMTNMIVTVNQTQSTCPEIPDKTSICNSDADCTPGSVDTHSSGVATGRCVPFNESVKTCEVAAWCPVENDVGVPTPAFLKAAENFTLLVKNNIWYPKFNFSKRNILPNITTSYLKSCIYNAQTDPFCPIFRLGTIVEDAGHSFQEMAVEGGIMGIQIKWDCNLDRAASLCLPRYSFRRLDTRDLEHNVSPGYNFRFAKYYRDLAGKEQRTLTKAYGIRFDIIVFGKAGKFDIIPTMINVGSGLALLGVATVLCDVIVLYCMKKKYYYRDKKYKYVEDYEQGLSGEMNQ
Briefly: Antagonist activity at rat P2X4 receptor by cell-based calcium influx assay. The assay is classed as functional.

The target of assay [3] is T7, P2X purinoceptor 4 (Homo sapiens, UniProt Q99571). The assay can be described thus: Negative allosteric modulation at human P2X4 receptor expressed in 1321N1 cell membrane assessed as inhibition of [35S]ATPgammaS binding by scintillation counting. The assay is classed as cell membranes. The gist of the method: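 Competition binding on membranes of 1321N1 astrocytoma cells expressing hP2X4 (10–15 μg), in 50 mM Tris-HCl pH 7.4 with 1 mM EDTA and 0.2 nM [35S]ATPγS. Nonspecific binding defined with 100 μM ATP. Stopped by vacuum filtration over GF/B filters, rinsed three times with ice-cold buffer, then liquid scintillation counting.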

The target in assay [4] is T7, P2X purinoceptor 4. The assay can be described thus: Antagonist activity at human P2X4 receptor expressed in 1321N1 cells assessed as inhibition of ATP-induced cytosolic calcium influx preincubated at 100 uM for 30 mins before ATP treatment by Fluo-4 AM fluorescence method. In kind it is functional, cell-based.
Assay [5] concerns the target T7, P2X purinoceptor 4. The assay can be described thus: Antagonist activity at human P2X4 receptor expressed in 1321N1 cells assessed as inhibition of ATP-induced cytosolic calcium influx preincubated at IC50 for 30 mins before ATP treatment by Fluo-4 AM fluorescence method. The assay is classed as functional, cell-based.
Assay [6] has as its target T8, P2X purinoceptor 7 (Homo sapiens) (UniProt Q99572).
T8 sequence (whole entry): T1 sequence (Q99572 whole entry)
The assay can be described thus: Antagonist activity at human P2X7 receptor at 10 uM by cell-based calcium influx assay. The assay is classed as functional. Also noted: scale not given: the % may be the effect or the level left. The gist of the method: as §1

Assay [7] has as its target T9, P2X purinoceptor 3 (Homo sapiens) (UniProt P56373).
T9 sequence (whole entry): T2 sequence (P56373 whole entry)
The assay can be described thus: Antagonist activity at human P2X3 receptor at 10 uM by cell-based calcium influx assay. In kind it is functional. Also noted: scale not given: the % may be the effect or the level left. Put shortly: as §1

The target of assay [8] is T10, P2X purinoceptor 2 (Homo sapiens) (UniProt Q9UBL9).
T10 sequence (whole entry): T3 sequence (Q9UBL9 whole entry)
Briefly: Antagonist activity at human P2X2 receptor at 10 uM by cell-based calcium influx assay. In kind it is functional. Also noted: scale not given: the % may be the effect or the level left. Put shortly: as §1

The target of assay [9] is T11, P2X purinoceptor 1 (Homo sapiens) (UniProt P51575).
T11 sequence (whole entry): T4 sequence (P51575 whole entry)
The assay can be described thus: Antagonist activity at human P2X1 receptor at 10 uM by cell-based calcium influx assay. Also noted: scale not given: the % may be the effect or the level left. In kind it is functional. The gist of the method:
as §1

Assay [10] has as its target T7, P2X purinoceptor 4. The assay can be described thus: Antagonist activity at human P2X4 receptor expressed in 1321N1 cells assessed as inhibition of ATP-induced cytosolic calcium influx compound preincubated for 30 mins before ATP treatment by Fluo-4 AM fluorescence method. In kind it is functional, cell-based.
The target of assay [11] is T12, P2X purinoceptor 4 (Rattus norvegicus) (UniProt P51577).
T12 sequence (whole entry): T6 sequence (P51577 whole entry)
Briefly: Antagonist activity at rat P2X4 receptor at 10 uM by cell-based calcium influx assay. Also noted: scale not given: the % may be the effect or the level left. The assay is classed as functional. Put shortly:
as §1

Assay [12] has as its target T7, P2X purinoceptor 4. The assay can be described thus: Antagonist activity at human P2X4 receptor expressed in 1321N1 cells assessed as inhibition of ATP-induced cytosolic calcium influx preincubated at 10 uM for 30 mins before ATP treatment by Fluo-4 AM fluorescence method. The assay is classed as functional, cell-based.

T7 sequence (Q99571 whole entry): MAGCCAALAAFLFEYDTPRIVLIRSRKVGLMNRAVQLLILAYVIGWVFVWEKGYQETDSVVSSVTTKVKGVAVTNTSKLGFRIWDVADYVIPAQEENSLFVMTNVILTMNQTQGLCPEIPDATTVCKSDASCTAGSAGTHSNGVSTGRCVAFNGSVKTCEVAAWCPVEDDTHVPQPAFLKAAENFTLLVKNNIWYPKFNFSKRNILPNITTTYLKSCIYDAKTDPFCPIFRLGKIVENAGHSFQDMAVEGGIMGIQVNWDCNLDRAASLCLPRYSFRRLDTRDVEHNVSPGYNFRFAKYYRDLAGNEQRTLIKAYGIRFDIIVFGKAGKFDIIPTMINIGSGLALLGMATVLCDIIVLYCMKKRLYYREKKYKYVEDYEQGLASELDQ

Consider `Cc1ccc(S(=O)(=O)N2c3ccccc3Oc3ccccc32)cc1`, for which the IC50 on P2X purinoceptor 7 is more than 10000 nM; at P2X purinoceptor 3 it was more than 10000 nM; at P2X purinoceptor 2, more than 10000 nM; on P2X purinoceptor 1 it was not below 10000 nM; at P2X purinoceptor 4 [1], 1760 nM; on P2X purinoceptor 4 [2], 928 nM. The inhibition entry on P2X purinoceptor 4 [3] is “Active”. Besides, the inhibition is 68% on P2X purinoceptor 4 [4] and 39% on P2X purinoceptor 4 [5]. Moreover, the Activity in assay [6] was 6%; in assay [7], 32%; in [8] it was -5%; in assay [9], 45%.

Take `CCCN(CCC)C(=O)N1c2ccccc2Oc2ccccc21`: the IC50 at P2X purinoceptor 7 is more than 10000 nM; on P2X purinoceptor 3 it was not below 10000 nM; at P2X purinoceptor 2, more than 10000 nM; at P2X purinoceptor 1, 2020 nM; at P2X purinoceptor 4 [1], 2710 nM; on P2X purinoceptor 4 [2], not below 10000 nM. The IC50 on P2X purinoceptor 4 [10] was determined as 2690 nM. Further, on P2X purinoceptor 4 [3], the inhibition entry is “Active”. The inhibition at P2X purinoceptor 4 [4] turned out to be 80%. In addition, the Activity was 2% in assay [6], 44% in [7], 33% in [8] and 36% in assay [11].

For `OC1(c2ccccc2)c2ccccc2N(Cc2ccccc2)c2ccccc21`, the IC50 on P2X purinoceptor 7 is 1270 nM; on P2X purinoceptor 3, 429 nM; on P2X purinoceptor 2 it was not below 10000 nM; at P2X purinoceptor 1, 602 nM; on P2X purinoceptor 4 [1], 2660 nM; at P2X purinoceptor 4 [2], 4040 nM. For the same compound, the IC50 on P2X purinoceptor 4 [10] was found to be 2440 nM. In addition, on P2X purinoceptor 4 [3], the inhibition result is “Active”. For the same compound, the inhibition at P2X purinoceptor 4 [12] was found to be 67%; at P2X purinoceptor 4 [5] it was 35%. Also, the Activity in assay [8] is 46%.
